Assay results reported in ChEMBL document CHEMBL1649119, “Daptomycin pharmacokinetics in adult oncology patients with neutropenic fever” (Antimicrob Agents Chemother, 2009).

Legend:
[1] = Renal clearance in nonobese human at 4 mg/kg, iv administered as single dose 30 mins infusion; type: ADME, organism-based, Kidney; parameters: dose 4 mg/kg, route intravenous; settings: in vivo, read-out: CL_renal (converted)
[2] = Apparent volume of distribution during terminal phase in healthy human subjects at 8 mg/kg, iv administered as 30 mins infusion every 24 hrs measured on day 4; type: ADME, organism-based; parameters: dose 8 mg/kg, route intravenous; settings: in vivo
[3] = Volume of distribution at steady state in cancer patient with neutropenic fever at 6 mg/kg, iv administered as 30 mins infusion every 24 hrs; type: ADME, organism-based; parameters: dose 6 mg/kg, route intravenous; settings: human, in vivo, read-out: Vdss
[4] = Half life in nonobese adult human at 4 mg/kg, iv administered as single dose 30 mins infusion; type: ADME, organism-based; parameters: dose 4 mg/kg, route intravenous; settings: in vivo
[5] = Cmax in healthy human subjects at 12 mg/kg, iv administered as 30 mins infusion every 24 hrs measured on day 1; type: ADME, organism-based; parameters: dose 12 mg/kg, route intravenous; settings: in vivo
[6] = Clearance in healthy human subjects at 6 mg/kg, iv administered as 30 mins infusion every 24 hrs measured on day 1; type: ADME, organism-based; parameters: dose 6 mg/kg, route intravenous; settings: in vivo
[7] = Apparent volume of distribution during terminal phase in healthy human at 8 mg/kg, iv administered as 30 mins infusion every 24 hrs measured on day 14; type: ADME, organism-based; parameters: dose 8 mg/kg, route intravenous; settings: in vivo
[8] = AUC (0 to infinity) in moderately obese adult human at 4 mg/kg, iv administered as single dose 30 mins infusion; type: ADME, organism-based; parameters: time infinity, dose 4 mg/kg, route intravenous; settings: plasma
[9] = Half life in healthy human subjects at 6 mg/kg, iv administered as 30 mins infusion every 24 hrs measured on days 1-3; type: ADME, organism-based; parameters: dose 6 mg/kg, route intravenous; settings: in vivo
[10] = Half life in old healthy human at 4 mg/kg, iv administered as single dose 30 mins infusion; type: ADME, organism-based; parameters: dose 4 mg/kg, route intravenous; settings: in vivo
[11] = Clearance in healthy human subjects at 6 mg/kg, iv administered as 30 mins infusion every 24 hrs measured on day 4; type: ADME, organism-based; parameters: dose 6 mg/kg, route intravenous; settings: in vivo
[12] = Volume of distribution at steady state in old healthy human at 4 mg/kg, iv administered as single dose 30 mins infusion; type: ADME, organism-based; parameters: dose 4 mg/kg, route intravenous; settings: in vivo, read-out: Vdss
[13] = Drug excretion in young healthy human urine assessed as unchanged drug at 4 mg/kg, iv administered as single dose 30 mins infusion; type: ADME, organism-based; parameters: dose 4 mg/kg, route intravenous; settings: read-out: Drug uptake
[14] = Drug excretion in nonobese human at 4 mg/kg, iv administered as single dose 30 mins infusion; type: ADME, organism-based; parameters: dose 4 mg/kg, route intravenous; settings: in vivo, read-out: Drug uptake
[15] = Volume of distribution at steady state in young healthy human at 4 mg/kg, iv administered as single dose 30 mins infusion; type: ADME, organism-based; parameters: dose 4 mg/kg, route intravenous; settings: in vivo, read-out: Vdss
[16] = Clearance in healthy human subjects at 6 mg/kg, iv administered as 30 mins infusion every 24 hrs measured on days 1-3; type: ADME, organism-based; parameters: dose 6 mg/kg, route intravenous; settings: in vivo
[17] = Plasma concentration in moderately obese adult human at 4 mg/kg, iv administered as single dose 30 mins infusion measured after 24 hrs; type: ADME, organism-based; parameters: dose 4 mg/kg, route intravenous
[18] = AUC (0 to infinity) in young healthy human at 4 mg/kg, iv administered as single dose 30 mins infusion; type: ADME, organism-based; parameters: dose 4 mg/kg, route intravenous, time infinity; settings: plasma
[19] = Half life in young healthy human at 4 mg/kg, iv administered as single dose 30 mins infusion; type: ADME, organism-based; parameters: dose 4 mg/kg, route intravenous; settings: in vivo
[20] = AUC ( 0 to infinity) in cancer patient with neutropenic fever at 6 mg/kg, iv administered as 30 mins infusion every 24 hrs; type: ADME, organism-based; parameters: time infinity, dose 6 mg/kg, route intravenous; settings: human, plasma
Procedure, shortened: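 Adult oncology patients with neutropenic fever (n = 29) received 6 mg/kg by total body weight as a 30-min IV infusion. Plasma was sampled predose, at end of infusion, and at 0.5, 1, 2, 4, 8, 12 and 24 h. Total drug was measured by validated HPLC (linear 1–100 μg/ml). Noncompartmental analysis: AUC0-24 by linear trapezoidal rule, plus last concentration/λz. Mean ± SD.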

[21] = AUC (0 to infinity) in healthy human at 6 mg/kg, iv administered as 30 mins infusion every 24 hrs measured on day 1; type: ADME, organism-based; parameters: time infinity, dose 6 mg/kg, route intravenous; settings: plasma
[22] = Clearance in healthy human at 6 mg/kg, iv administered as 30 mins infusion every 24 hrs measured on day 7; type: ADME, organism-based; parameters: dose 6 mg/kg, route intravenous; settings: in vivo
[23] = Apparent volume of distribution during terminal phase in healthy human at 8 mg/kg, iv administered as 30 mins infusion every 24 hrs measured on day 7; type: ADME, organism-based; parameters: dose 8 mg/kg, route intravenous; settings: in vivo
[24] = AUC (0 to infinity) in healthy human subjects at 12 mg/kg, iv administered as 30 mins infusion every 24 hrs measured on day 4; type: ADME, organism-based; parameters: time infinity, dose 12 mg/kg, route intravenous; settings: plasma
[25] = AUC (0 to infinity) in healthy human subjects at 10 mg/kg, iv administered as 30 mins infusion every 24 hrs measured on day 1; type: ADME, organism-based; parameters: time infinity, dose 10 mg/kg, route intravenous; settings: plasma
[26] = Clearance in healthy human subjects at 10 mg/kg, iv administered as 30 mins infusion every 24 hrs measured on day 1; type: ADME, organism-based; parameters: dose 10 mg/kg, route intravenous; settings: in vivo
[27] = Cmax in healthy human at 6 mg/kg, iv administered as 30 mins infusion every 24 hrs measured on day 7; type: ADME, organism-based; parameters: dose 6 mg/kg, route intravenous; settings: in vivo
[28] = Mean residence time in young healthy human at 4 mg/kg, iv administered as single dose 30 mins infusion; type: ADME, organism-based; parameters: dose 4 mg/kg, route intravenous; settings: in vivo
[29] = Half life in healthy human subjects at 8 mg/kg, iv administered as 30 mins infusion every 24 hrs measured on day 4; type: ADME, organism-based; parameters: dose 8 mg/kg, route intravenous; settings: in vivo
[30] = Clearance in nonobese human at 4 mg/kg, iv administered as single dose 30 mins infusion; type: ADME, organism-based; parameters: dose 4 mg/kg, route intravenous; settings: in vivo
[31] = Half life in adult human subjects at 6 mg/kg, iv administered as single dose 30 mins infusion; type: ADME, organism-based; parameters: dose 6 mg/kg, route intravenous; settings: in vivo
[32] = Half life in healthy human subjects at 6 mg/kg, iv administered as 30 mins infusion every 24 hrs measured on day 4; type: ADME, organism-based; parameters: dose 6 mg/kg, route intravenous; settings: in vivo
[33] = Half life in morbidly obese adult human at 4 mg/kg, iv administered as single dose 30 mins infusion; type: ADME, organism-based; parameters: dose 4 mg/kg, route intravenous; settings: in vivo
[34] = Cmax in nonobese adult human at 4 mg/kg, iv administered as single dose 30 mins infusion; type: ADME, organism-based; parameters: dose 4 mg/kg, route intravenous; settings: in vivo
[35] = Cmax in moderately obese adult human at 4 mg/kg, iv administered as single dose 30 mins infusion; type: ADME, organism-based; parameters: dose 4 mg/kg, route intravenous; settings: in vivo
[36] = Half life in healthy adult human at 6 mg/kg, iv administered as single dose 30 mins infusion; type: ADME, organism-based; parameters: dose 6 mg/kg, route intravenous; settings: in vivo
[37] = Apparent volume of distribution during terminal phase in healthy human subjects at 12 mg/kg, iv administered as 30 mins infusion every 24 hrs measured on day 4; type: ADME, organism-based; parameters: dose 12 mg/kg, route intravenous; settings: in vivo
[38] = test system: Homo sapiens; assay: Unbound clearance in healthy human at 4 mg/kg, iv administered as 30 mins infusion every 24 hrs measured on day 7; type: ADME, organism-based; parameters: dose 4 mg/kg, route intravenous; settings: in vivo
[39] = Renal clearance in old healthy human at 4 mg/kg, iv administered as single dose 30 mins infusion; type: ADME, organism-based, Kidney; parameters: dose 4 mg/kg, route intravenous; settings: in vivo, read-out: CL_renal (converted)
[40] = Clearance in healthy human subjects at 10 mg/kg, iv administered as 30 mins infusion every 24 hrs measured on day 4; type: ADME, organism-based; parameters: dose 10 mg/kg, route intravenous; settings: in vivo
[41] = Unbound fraction in healthy human plasma at 4 mg/kg, iv administered as 30 mins infusion every 24 hrs measured on day 7; type: ADME, organism-based; parameters: dose 4 mg/kg, route intravenous
[42] = test system: Staphylococcus; assay: Antimicrobial activity against Staphylococcus; type: functional
[43] = Clearance in healthy human at 8 mg/kg, iv administered as 30 mins infusion every 24 hrs measured on day 7; type: ADME, organism-based; parameters: dose 8 mg/kg, route intravenous; settings: in vivo
[44] = Cmax in old healthy human at 4 mg/kg, iv administered as single dose 30 mins infusion; type: ADME, organism-based; parameters: dose 4 mg/kg, route intravenous; settings: in vivo
[45] = Plasma concentration in morbidly obese adult human at 4 mg/kg, iv administered as single dose 30 mins infusion measured after 24 hrs; type: ADME, organism-based; parameters: dose 4 mg/kg, route intravenous
[46] = Plasma concentration in young healthy human at 4 mg/kg, iv administered as single dose 30 mins infusion measured after 24 hrs; type: ADME, organism-based; parameters: dose 4 mg/kg, route intravenous

CCCCCCCCCC(=O)N[C@@H](Cc1c[nH]c2ccccc12)C(=O)N[C@H](CC(N)=O)C(=O)N[C@@H](CC(=O)O)C(=O)N[C@@H]1C(=O)NCC(=O)N[C@@H](CCCN)C(=O)N[C@@H](CC(=O)O)C(=O)N[C@H](C)C(=O)N[C@@H](CC(=O)O)C(=O)NCC(=O)N[C@H](CO)C(=O)N[C@@H]([C@H](C)CC(=O)O)C(=O)N[C@@H](CC(=O)c2ccccc2N)C(=O)O[C@@H]1C
CL renal at 0.5 h [1]: 0.098 mL/min/kg
Vd [2]: 0.101 L/kg
Vd [3]: 0.18 L/kg
half-life [4]: 6.83 h
Cmax [5]: 165000 ng/mL
clearance [6]: 0.165 mL/min/kg
Vd [7]: 0.095 L/kg
AUC(0-inf) [8]: 421 µg·h/mL
half-life [9]: 7.6 h
half-life [10]: 11.8 h
clearance [11]: 0.152 mL/min/kg
Vd [12]: 0.15 L/kg
dose excreted at 0.5 h [13]: 42.3%
dose excreted at 0.5 h [14]: 48.6%
Vd [15]: 0.14 L/kg
clearance [16]: 0.158 mL/min/kg
concentration at 24 h [17]: 3440 ng/mL
AUC(0-inf) [18]: 301 µg·h/mL
half-life [19]: 6.79 h
AUC(0-inf) [20]: 427 µg·h/mL
AUC(0-inf) [21]: 705 µg·h/mL
clearance [22]: 0.135 mL/min/kg
Vd [23]: 0.092 L/kg
AUC(0-inf) [24]: 1280 µg·h/mL
AUC(0-inf) [25]: 1010 µg·h/mL
clearance [26]: 0.165 mL/min/kg
Cmax [27]: 98600 ng/mL
MRT [28]: 9.05 h
half-life [29]: 8.3 h
clearance [30]: 0.17 mL/min/kg
half-life [31]: 9.44 h
half-life [32]: 7.9 h
half-life [33]: 8.12 h
Cmax [34]: 46300 ng/mL
Cmax [35]: 57800 ng/mL
half-life [36]: 8.06 h
Vd [37]: 0.0976 L/kg
CL [38]: 1.05 mL/min/kg
CL renal at 0.5 h [39]: 0.0712 mL/min/kg
clearance [40]: 0.147 mL/min/kg
fraction unbound at 7 day [41]: 0.08
MIC90 [42]: < 1 µg/mL
clearance [43]: 0.118 mL/min/kg
Cmax [44]: 44000 ng/mL
concentration at 24 h [45]: 5880 ng/mL
concentration at 24 h [46]: < 3300 ng/mL
